Test system: Fibroblast
Assay: Multiplex assay against human fibroblast
Type: toxicity, cell-based
In short: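 Cells were classed with CellPathfinder machine-learning gating, first as Hoechst high-intensity objects or normal cells, then (normal cells) as healthy, pyknosed or fragmented nuclei, and finally (pyknosed cells) as mitotic or apoptotic. Staining of live cells at seeding used Hoechst33342, BioTracker Green Microtubule Cytoskeleton Dye, MitoTracker Red and Annexin V Alexa Fluor 680, with imaging on a CQ1 microscope at 37°C and 5% CO2 after compound addition. Tubulin, mitochondrial-mass and membrane-permeability phenotypes are per cents of healthy-nucleus cells.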

[1] = 12 h, 1 µM, compound concentration 1 uM, replicate 1
[2] = 12 h, 1 µM, compound concentration 1 uM, replicate 2
[3] = 12 h, 10 µM, compound concentration 10 uM, replicate 1
[4] = 12 h, 10 µM, compound concentration 10 uM, replicate 2
[5] = 24 h, 1 µM, compound concentration 1 uM, replicate 1
[6] = 24 h, 1 µM, compound concentration 1 uM, replicate 2
[7] = 24 h, 10 µM, compound concentration 10 uM, replicate 1
[8] = 24 h, 10 µM, compound concentration 10 uM, replicate 2
[9] = 48 h, 1 µM, compound concentration 1 uM, replicate 1
[10] = 48 h, 1 µM, compound concentration 1 uM, replicate 2
[11] = 48 h, 10 µM, compound concentration 10 uM, replicate 1
[12] = 48 h, 10 µM, compound concentration 10 uM, replicate 2

C=CC(=O)Nc1cc(-n2c(=O)ccc3cnc4ccc(-c5ccc(NS(C)(=O)=O)cc5)cc4c32)ccc1C
Population Apoptotic (%) [1]: 52%
Population Fragmented Nuclei (%) [1]: 37%
Population Healthy Nuclei (%) [1]: 32%
Population Hoechst High Intensity Objects (%) [1]: 7%
Population Membrane Permeable-Phenotype (%) [1]: 15%
Population Mitochondria Different-Phenotype (%) [1]: 3%
Population Mitotic Cells (%) [1]: 47%
Population Normal (%) [1]: 92%
Population Pyknosed Nuclei (%) [1]: 29%
Population Tubulin-Different-Phenotype (%) [1]: 30%
Total Cell Count [1]: 85
Population Apoptotic (%) [2]: 33%
Population Fragmented Nuclei (%) [2]: 10%
Population Healthy Nuclei (%) [2]: 77%
Population Membrane Permeable-Phenotype (%) [2]: 0%
Population Mitochondria Different-Phenotype (%) [2]: 10%
Population Mitotic Cells (%) [2]: 66%
Population Pyknosed Nuclei (%) [2]: 12%
Population Tubulin-Different-Phenotype (%) [2]: 10%
Total Cell Count [2]: 53
Population Apoptotic (%) [3]: 51%
Population Fragmented Nuclei (%) [3]: 30%
Population Healthy Nuclei (%) [3]: 39%
Population Hoechst High Intensity Objects (%) [3]: 8%
Population Membrane Permeable-Phenotype (%) [3]: 32%
Population Mitochondria Different-Phenotype (%) [3]: 13%
Population Mitotic Cells (%) [3]: 48%
Population Normal (%) [3]: 91%
Population Pyknosed Nuclei (%) [3]: 30%
Population Tubulin-Different-Phenotype (%) [3]: 55%
Total Cell Count [3]: 120
Population Apoptotic (%) [4]: 76%
Population Fragmented Nuclei (%) [4]: 8%
Population Healthy Nuclei (%) [4]: 54%
Population Hoechst High Intensity Objects (%) [4]: 9%
Population Membrane Permeable-Phenotype (%) [4]: 12%
Population Mitochondria Different-Phenotype (%) [4]: 56%
Population Mitotic Cells (%) [4]: 23%
Population Normal (%) [4]: 90%
Population Pyknosed Nuclei (%) [4]: 36%
Population Tubulin-Different-Phenotype (%) [4]: 52%
Total Cell Count [4]: 51
Population Apoptotic (%) [5]: 54%
Population Fragmented Nuclei (%) [5]: 23%
Population Healthy Nuclei (%) [5]: 44%
Population Hoechst High Intensity Objects (%) [5]: 11%
Population Membrane Permeable-Phenotype (%) [5]: 22%
Population Mitochondria Different-Phenotype (%) [5]: 16%
Population Mitotic Cells (%) [5]: 45%
Population Normal (%) [5]: 88%
Population Pyknosed Nuclei (%) [5]: 31%
Population Tubulin-Different-Phenotype (%) [5]: 38%
Total Cell Count [5]: 78
Population Apoptotic (%) [6]: 55%
Population Fragmented Nuclei (%) [6]: 11%
Population Healthy Nuclei (%) [6]: 76%
Population Hoechst High Intensity Objects (%) [6]: 2%
Population Membrane Permeable-Phenotype (%) [6]: 3%
Population Mitochondria Different-Phenotype (%) [6]: 15%
Population Mitotic Cells (%) [6]: 44%
Population Normal (%) [6]: 97%
Population Pyknosed Nuclei (%) [6]: 11%
Population Tubulin-Different-Phenotype (%) [6]: 22%
Total Cell Count [6]: 79
Population Apoptotic (%) [7]: 50%
Population Fragmented Nuclei (%) [7]: 36%
Population Healthy Nuclei (%) [7]: 39%
Population Hoechst High Intensity Objects (%) [7]: 9%
Population Membrane Permeable-Phenotype (%) [7]: 35%
Population Mitochondria Different-Phenotype (%) [7]: 5%
Population Mitotic Cells (%) [7]: 50%
Population Normal (%) [7]: 90%
Population Pyknosed Nuclei (%) [7]: 23%
Population Tubulin-Different-Phenotype (%) [7]: 50%
Total Cell Count [7]: 141
Population Apoptotic (%) [8]: 84%
Population Fragmented Nuclei (%) [8]: 21%
Population Healthy Nuclei (%) [8]: 32%
Population Hoechst High Intensity Objects (%) [8]: 5%
Population Membrane Permeable-Phenotype (%) [8]: 22%
Population Mitochondria Different-Phenotype (%) [8]: 50%
Population Mitotic Cells (%) [8]: 15%
Population Normal (%) [8]: 94%
Population Pyknosed Nuclei (%) [8]: 46%
Population Tubulin-Different-Phenotype (%) [8]: 33%
Total Cell Count [8]: 59
Population Apoptotic (%) [9]: 61%
Population Fragmented Nuclei (%) [9]: 32%
Population Healthy Nuclei (%) [9]: 43%
Population Hoechst High Intensity Objects (%) [9]: 6%
Population Membrane Permeable-Phenotype (%) [9]: 25%
Population Mitochondria Different-Phenotype (%) [9]: 3%
Population Mitotic Cells (%) [9]: 38%
Population Normal (%) [9]: 93%
Population Pyknosed Nuclei (%) [9]: 24%
Population Tubulin-Different-Phenotype (%) [9]: 34%
Total Cell Count [9]: 79
Population Apoptotic (%) [10]: 0%
Population Fragmented Nuclei (%) [10]: 28%
Population Healthy Nuclei (%) [10]: 65%
Population Hoechst High Intensity Objects (%) [10]: 12%
Population Membrane Permeable-Phenotype (%) [10]: 19%
Population Mitochondria Different-Phenotype (%) [10]: 7%
Population Mitotic Cells (%) [10]: 100%
Population Normal (%) [10]: 87%
Population Pyknosed Nuclei (%) [10]: 6%
Population Tubulin-Different-Phenotype (%) [10]: 21%
Total Cell Count [10]: 72
Population Apoptotic (%) [11]: 78%
Population Fragmented Nuclei (%) [11]: 39%
Population Healthy Nuclei (%) [11]: 43%
Population Hoechst High Intensity Objects (%) [11]: 18%
Population Membrane Permeable-Phenotype (%) [11]: 29%
Population Mitochondria Different-Phenotype (%) [11]: 4%
Population Mitotic Cells (%) [11]: 21%
Population Normal (%) [11]: 81%
Population Pyknosed Nuclei (%) [11]: 17%
Population Tubulin-Different-Phenotype (%) [11]: 56%
Total Cell Count [11]: 135
Population Apoptotic (%) [12]: 100%
Population Fragmented Nuclei (%) [12]: 56%
Population Healthy Nuclei (%) [12]: 42%
Population Hoechst High Intensity Objects (%) [12]: 15%
Population Membrane Permeable-Phenotype (%) [12]: 33%
Population Mitochondria Different-Phenotype (%) [12]: 1%
Population Mitotic Cells (%) [12]: 0%
Population Normal (%) [12]: 85%
Population Pyknosed Nuclei (%) [12]: 0%
Population Tubulin-Different-Phenotype (%) [12]: 50%
Total Cell Count [12]: 140

From ChEMBL document CHEMBL4689842, “EUbOPEN Chemogenomics Library wave 1” (2021)
